We go through 1 molecule from ChEMBL document CHEMBL4808175 (J Med Chem, 2021).

Active and inactive are the calls of the source. No cut-off for these calls is given here. Where only a bound is given, the exact number is not on record here.

The target in data set [1] is Cone cGMP-specific 3',5'-cyclic phosphodiesterase subunit alpha' (Homo sapiens, UniProt P51160). The data set can be described thus: Inhibition of recombinant full length GST-tagged PDE6C (unknown origin) expressed in baculovirus infected Sf9 insect cells at 15 uM using TAMRA-cGMP as substrate incubated for 1.5 hrs by IMAP-FP assay relative to control. Put shortly:
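PDE6 activity measured at a single 15 μM compound concentration with TAMRA-cGMP substrate. Incubated 1.5 h at 30 °C and read by IMAP fluorescence polarization; percent inhibition relative to control.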

Data set [2] addresses T1, cGMP-specific 3',5'-cyclic phosphodiesterase (Homo sapiens, UniProt O76074). The data set can be described thus: Inhibition of recombinant 6His-tagged PDE5A1 catalytic domain (unknown origin) expressed in Escherichia coli using TAMRA-cGMP or FAM-cAMP as substrate incubated for 1.5 hrs by IMAP-FP assay.
The nature of data set [3]: Protein binding in human plasma assessed as bound fraction by HPLC-MS/MS analysis. Type of data set: ADME, cell-free. As to conditions: read-out: PPB (converted). Put shortly: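 Human plasma spiked with compound at 10 μM, 1% DMSO final. Dialyzed against PBS pH 7.4 for 4 h at 37 °C. Both compartments diluted, acetonitrile-precipitated and quantified by HPLC-MS/MS. An undialyzed spiked control served for recovery; duplicates.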

Data set [4] can be described thus: Toxicity in athymic nude-Foxn1nu mouse assessed as effect on liver at 50 to 150 mg/kg, po bid for 28 days. In kind it is organism-based. As to conditions: in vivo, 672 h, dose 50-150 mg/kg, time 28 day.
In data set [5] the target is T1, cGMP-specific 3',5'-cyclic phosphodiesterase. The data set can be described thus: Inhibition of PDE5A in HEK293 cells stably transfected with cGMP biosensor assessed as increase in SNP-induced intracellular cGMP level measured after 90 mins by luminescence assay. Type of data set: cell-based.
The target in data set [6] is T2, Dual 3',5'-cyclic-AMP and -GMP phosphodiesterase 11A (Homo sapiens, UniProt Q9HCR9). The data set can be described thus: Inhibition of recombinant GST-tagged full length PDE11A4 (unknown origin) expressed in baculovirus infected Sf9 insect cells using FAM-cAMP as substrate incubated for 1.5 hrs by IMAP-FP assay. Put shortly: (§1)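 PDE enzymes incubated with compound or vehicle and 50 nM TAMRA-cGMP or FAM-cAMP substrate for 1.5 h at 30 °C. Activity read by IMAP fluorescence polarization. IC50 from 10 concentrations, at least two replicates each, fitted by four-parameter logistic. Dose–response repeated at least twice; mean of at least two experiments.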

Data set [7] is filed under the species Homo sapiens. The data set can be described thus: Selectivity ratio of IC50 for recombinant full length GST-tagged PDE6C (unknown origin) expressed in baculovirus infected Sf9 insect cells to IC50 for recombinant full length GST-tagged PDE5A1 (unknown origin) expressed in baculovirus infected Sf9 insect cells using TAMRA-cGMP as substrate incubated for 1.5 hrs by IMAP-FP assay using TAMRA-cGMP as substrate incubated for 1.5 hrs by IMAP-FP assay.

Data set [8] can be described thus: Toxicity in athymic nude-Foxn1nu mouse at 50 to 150 mg/kg, po bid for 28 days. In kind it is organism-based. Particulars: in vivo, 672 h, dose 50-150 mg/kg, time 28 day. Put shortly:
(§2)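 Female athymic nude-Foxn1nu mice, 8–9 weeks, 18–24 g, n=4 per group. Oral gavage at 50, 100 or 150 mg/kg twice daily, or vehicle, for 28 days. Formulation ethanol/water/Maalox (7:3:90, v/v/v). Toxicity signs monitored daily. Body weight recorded daily in week 1, then twice weekly, as percent change from starting weight.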

The target of data set [9] is Dual specificity calcium/calmodulin-dependent 3',5'-cyclic nucleotide phosphodiesterase 1A (Homo sapiens, UniProt P54750). The data set can be described thus: Inhibition of recombinant full length GST-tagged PDE1A (unknown origin) expressed in baculovirus infected Sf9 insect cells using TAMRA-cGMP as substrate incubated for 1.5 hrs by IMAP-FP assay. The method in brief:
as §1

Data set [10] concerns the target High affinity cAMP-specific and IBMX-insensitive 3',5'-cyclic phosphodiesterase 8A (Homo sapiens, UniProt O60658). The data set can be described thus: Inhibition of recombinant GST-tagged full length PDE8A1 (unknown origin) expressed in baculovirus infected Sf9 insect cells using FAM-cAMP as substrate incubated for 1.5 hrs by IMAP-FP assay. The method in brief: as §1

Data set [11] can be described thus: Half life in C57BL/6N mouse at 150 mg/kg, po administered as single dose measured up to 8 hrs by LC-MS/MS analysis. Type of data set: ADME, organism-based. As to conditions: in vivo.
Data set [12] in a line: Toxicity in athymic nude-Foxn1nu mouse assessed as drug tolerance at 50 to 150 mg/kg, po bid for 28 days. In kind it is organism-based. Particulars: in vivo, 672 h, dose 50-150 mg/kg, time 28 day. Put shortly: as §2
For data set [13], the species on record is Homo sapiens. The data set can be described thus: Selectivity ratio of IC50 for recombinant GST-tagged full length PDE11A4 (unknown origin) expressed in baculovirus infected Sf9 insect cells to IC50 for recombinant full length GST-tagged PDE5A1 (unknown origin) expressed in baculovirus infected Sf9 insect cells using TAMRA-cGMP as substrate incubated for 1.5 hrs by IMAP-FP assay using TAMRA-cGMP as substrate incubated for 1.5 hrs by IMAP-FP assay.

Data set [14] deals with cGMP-inhibited 3',5'-cyclic phosphodiesterase 3A (Homo sapiens, UniProt Q14432). The data set can be described thus: Inhibition of recombinant GST-tagged PDE3A (669 to end residues) (unknown origin) expressed in baculovirus infected Sf9 insect cells using TAMRA-cGMP as substrate incubated for 1.5 hrs by IMAP-FP assay. The method in brief: as §1
The target of data set [15] is T1, cGMP-specific 3',5'-cyclic phosphodiesterase. The data set can be described thus: Inhibition of recombinant full length GST-tagged PDE5A1 (unknown origin) expressed in baculovirus infected Sf9 insect cells using TAMRA-cGMP as substrate incubated for 1.5 hrs by IMAP-FP assay.
A short description of data set [16]: Tmax in C57BL/6N mouse at 150 mg/kg, po administered as single dose measured up to 8 hrs by LC-MS/MS analysis. Particulars: in vivo. Type of data set: ADME, organism-based.
Data set [17] in a line: Cmax in C57BL/6N mouse at 150 mg/kg, po administered as single dose measured up to 8 hrs by LC-MS/MS analysis. In kind it is ADME, organism-based. Further details: route oral, dose 150 mg/kg, time <=8. As to conditions: in vivo.
Data set [18] can be described thus: Toxicity in athymic nude-Foxn1nu mouse assessed as body weight gain at 50 to 150 mg/kg, po bid for 28 days. In kind it is organism-based. As to conditions: in vivo, 672 h, dose 50-150 mg/kg, time 28 day. The method in brief: as §2
Data set [19] in a line: Elimination rate constant in C57BL/6N mouse at 150 mg/kg, po administered as single dose measured up to 8 hrs by LC-MS/MS analysis. In kind it is ADME, organism-based. As to conditions: in vivo.
Data set [20] in a line: Toxicity in athymic nude-Foxn1nu mouse assessed as effect on kidney at 50 to 150 mg/kg, po bid for 28 days. Type of data set: organism-based. Particulars: in vivo, 672 h, dose 50-150 mg/kg, time 28 day.
Data set [21] has as its target cAMP and cAMP-inhibited cGMP 3',5'-cyclic phosphodiesterase 10A (Homo sapiens, UniProt Q9Y233). The data set can be described thus: Inhibition of recombinant GST-tagged full length PDE10A2 (unknown origin) expressed in baculovirus infected Sf9 insect cells using FAM-cAMP as substrate incubated for 1.5 hrs by IMAP-FP assay. The method in brief: as §1
The nature of data set [22]: AUC (0 to 8 hrs) in C57BL/6N mouse at 150 mg/kg, po administered as single dose measured up to 8 hrs by LC-MS/MS analysis. In kind it is ADME, organism-based. Further details: route oral, dose 150 mg/kg, time <=8. Particulars: in vivo.
For data set [23], the target named is T2, Dual 3',5'-cyclic-AMP and -GMP phosphodiesterase 11A. The data set can be described thus: Inhibition of recombinant GST-tagged full length PDE11A4 (unknown origin) expressed in baculovirus infected Sf9 insect cells using TAMRA-cGMP as substrate incubated for 1.5 hrs by IMAP-FP assay. Put shortly:
as §1

In data set [24] the target is T1, cGMP-specific 3',5'-cyclic phosphodiesterase. The data set can be described thus: Competitive inhibition of recombinant 6His-tagged PDE5A1 catalytic domain (unknown origin) expressed in Escherichia coli assessed as increase in apparent Km up to 40 nM using varying levels TAMRA-cGMP or FAM-cAMP as substrate. Particulars: dose nM <=40.

T2 sequence (Q9HCR9 whole entry): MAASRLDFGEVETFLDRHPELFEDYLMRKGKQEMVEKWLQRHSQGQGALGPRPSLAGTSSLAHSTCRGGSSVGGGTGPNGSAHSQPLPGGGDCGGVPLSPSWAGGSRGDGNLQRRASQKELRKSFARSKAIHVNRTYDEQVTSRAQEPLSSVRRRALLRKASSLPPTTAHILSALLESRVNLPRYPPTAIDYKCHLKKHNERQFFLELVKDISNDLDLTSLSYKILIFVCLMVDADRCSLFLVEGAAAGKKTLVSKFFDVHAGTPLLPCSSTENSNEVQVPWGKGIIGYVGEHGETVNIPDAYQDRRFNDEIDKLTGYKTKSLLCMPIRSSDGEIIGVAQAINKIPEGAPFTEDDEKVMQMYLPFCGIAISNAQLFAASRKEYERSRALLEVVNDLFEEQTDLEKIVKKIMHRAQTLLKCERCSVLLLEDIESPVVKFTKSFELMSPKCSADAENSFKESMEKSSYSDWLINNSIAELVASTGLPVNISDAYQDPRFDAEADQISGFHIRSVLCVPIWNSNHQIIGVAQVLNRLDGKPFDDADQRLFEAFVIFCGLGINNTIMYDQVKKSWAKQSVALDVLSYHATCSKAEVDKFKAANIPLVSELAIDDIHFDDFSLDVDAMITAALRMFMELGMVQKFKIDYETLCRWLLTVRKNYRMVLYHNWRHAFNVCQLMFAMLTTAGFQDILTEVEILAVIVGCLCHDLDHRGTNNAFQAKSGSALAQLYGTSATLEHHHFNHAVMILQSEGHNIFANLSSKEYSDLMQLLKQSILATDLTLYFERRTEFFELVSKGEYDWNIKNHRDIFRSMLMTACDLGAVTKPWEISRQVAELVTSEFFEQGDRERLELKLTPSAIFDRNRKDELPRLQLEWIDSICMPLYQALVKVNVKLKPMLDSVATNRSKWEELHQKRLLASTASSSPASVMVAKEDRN
High affinity cAMP-specific and IBMX-insensitive 3',5'-cyclic phosphodiesterase 8A, sequence (O60658 whole entry): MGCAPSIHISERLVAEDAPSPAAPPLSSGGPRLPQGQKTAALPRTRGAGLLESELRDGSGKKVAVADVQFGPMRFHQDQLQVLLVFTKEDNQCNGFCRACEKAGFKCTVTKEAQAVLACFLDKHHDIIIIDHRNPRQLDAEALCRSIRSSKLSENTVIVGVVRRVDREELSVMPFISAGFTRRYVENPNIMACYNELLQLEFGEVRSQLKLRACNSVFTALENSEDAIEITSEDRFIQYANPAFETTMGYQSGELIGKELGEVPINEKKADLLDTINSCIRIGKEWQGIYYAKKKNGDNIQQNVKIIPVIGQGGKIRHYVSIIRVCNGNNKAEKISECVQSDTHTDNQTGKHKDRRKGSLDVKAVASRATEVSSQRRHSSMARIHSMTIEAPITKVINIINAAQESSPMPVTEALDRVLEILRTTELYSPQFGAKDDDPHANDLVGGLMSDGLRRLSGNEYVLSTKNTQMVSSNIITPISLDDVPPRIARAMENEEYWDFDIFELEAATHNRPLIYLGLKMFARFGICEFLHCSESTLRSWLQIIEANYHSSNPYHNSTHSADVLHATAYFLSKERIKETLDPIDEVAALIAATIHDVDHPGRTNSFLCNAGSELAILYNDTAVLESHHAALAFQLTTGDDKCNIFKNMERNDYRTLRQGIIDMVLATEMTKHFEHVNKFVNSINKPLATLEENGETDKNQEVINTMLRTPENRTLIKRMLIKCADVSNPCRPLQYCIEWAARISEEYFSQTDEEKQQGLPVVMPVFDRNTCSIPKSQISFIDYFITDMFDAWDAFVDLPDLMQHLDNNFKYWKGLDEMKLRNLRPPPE
Cone cGMP-specific 3',5'-cyclic phosphodiesterase subunit alpha', sequence (P51160 whole entry): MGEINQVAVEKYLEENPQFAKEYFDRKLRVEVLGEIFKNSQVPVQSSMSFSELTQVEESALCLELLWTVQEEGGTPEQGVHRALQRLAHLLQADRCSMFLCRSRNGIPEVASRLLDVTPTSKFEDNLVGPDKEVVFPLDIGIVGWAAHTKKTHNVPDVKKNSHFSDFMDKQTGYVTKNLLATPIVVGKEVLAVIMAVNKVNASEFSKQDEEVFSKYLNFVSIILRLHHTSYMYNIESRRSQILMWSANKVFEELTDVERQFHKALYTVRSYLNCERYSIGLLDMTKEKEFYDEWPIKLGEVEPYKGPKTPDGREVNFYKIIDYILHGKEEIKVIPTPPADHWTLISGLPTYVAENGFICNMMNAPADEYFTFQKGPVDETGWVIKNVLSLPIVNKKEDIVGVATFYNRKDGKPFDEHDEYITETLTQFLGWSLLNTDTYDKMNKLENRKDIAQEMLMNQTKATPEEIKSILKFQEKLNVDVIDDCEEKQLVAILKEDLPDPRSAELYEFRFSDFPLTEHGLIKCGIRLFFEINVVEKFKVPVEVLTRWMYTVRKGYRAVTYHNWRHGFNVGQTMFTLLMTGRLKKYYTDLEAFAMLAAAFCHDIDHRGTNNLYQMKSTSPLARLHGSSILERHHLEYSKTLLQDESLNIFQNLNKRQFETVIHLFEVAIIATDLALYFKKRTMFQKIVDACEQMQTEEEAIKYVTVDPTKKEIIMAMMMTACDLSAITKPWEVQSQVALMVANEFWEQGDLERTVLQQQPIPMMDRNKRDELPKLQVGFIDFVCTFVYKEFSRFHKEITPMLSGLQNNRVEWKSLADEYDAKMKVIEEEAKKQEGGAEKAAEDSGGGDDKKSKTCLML
cAMP and cAMP-inhibited cGMP 3',5'-cyclic phosphodiesterase 10A, sequence (Q9Y233 whole entry): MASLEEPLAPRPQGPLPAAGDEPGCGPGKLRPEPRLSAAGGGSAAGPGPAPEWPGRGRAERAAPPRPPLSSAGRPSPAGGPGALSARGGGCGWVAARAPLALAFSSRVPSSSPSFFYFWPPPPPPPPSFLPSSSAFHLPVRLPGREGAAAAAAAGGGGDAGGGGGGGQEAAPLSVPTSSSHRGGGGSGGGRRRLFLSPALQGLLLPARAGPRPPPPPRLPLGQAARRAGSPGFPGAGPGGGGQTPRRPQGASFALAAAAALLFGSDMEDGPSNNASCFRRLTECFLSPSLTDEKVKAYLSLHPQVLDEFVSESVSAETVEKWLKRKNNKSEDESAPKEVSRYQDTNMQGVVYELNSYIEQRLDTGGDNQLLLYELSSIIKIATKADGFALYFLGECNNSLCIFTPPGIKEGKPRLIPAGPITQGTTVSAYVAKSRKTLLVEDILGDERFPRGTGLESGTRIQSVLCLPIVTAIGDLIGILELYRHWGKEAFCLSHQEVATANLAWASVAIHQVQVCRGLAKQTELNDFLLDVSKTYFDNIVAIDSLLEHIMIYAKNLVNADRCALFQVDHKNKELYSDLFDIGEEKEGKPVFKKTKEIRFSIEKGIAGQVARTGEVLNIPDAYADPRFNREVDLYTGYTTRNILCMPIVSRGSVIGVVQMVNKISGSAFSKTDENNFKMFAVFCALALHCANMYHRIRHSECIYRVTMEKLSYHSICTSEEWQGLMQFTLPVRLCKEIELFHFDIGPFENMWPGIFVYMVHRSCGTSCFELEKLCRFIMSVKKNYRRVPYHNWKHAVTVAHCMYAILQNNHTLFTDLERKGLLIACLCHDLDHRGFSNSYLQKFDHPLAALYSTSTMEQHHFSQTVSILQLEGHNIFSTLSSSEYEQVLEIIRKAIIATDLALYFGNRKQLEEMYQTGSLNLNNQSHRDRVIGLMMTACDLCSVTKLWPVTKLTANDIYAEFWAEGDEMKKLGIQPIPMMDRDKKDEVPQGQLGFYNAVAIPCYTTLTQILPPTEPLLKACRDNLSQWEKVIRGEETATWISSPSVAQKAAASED
Dual specificity calcium/calmodulin-dependent 3',5'-cyclic nucleotide phosphodiesterase 1A, sequence (P54750 whole entry): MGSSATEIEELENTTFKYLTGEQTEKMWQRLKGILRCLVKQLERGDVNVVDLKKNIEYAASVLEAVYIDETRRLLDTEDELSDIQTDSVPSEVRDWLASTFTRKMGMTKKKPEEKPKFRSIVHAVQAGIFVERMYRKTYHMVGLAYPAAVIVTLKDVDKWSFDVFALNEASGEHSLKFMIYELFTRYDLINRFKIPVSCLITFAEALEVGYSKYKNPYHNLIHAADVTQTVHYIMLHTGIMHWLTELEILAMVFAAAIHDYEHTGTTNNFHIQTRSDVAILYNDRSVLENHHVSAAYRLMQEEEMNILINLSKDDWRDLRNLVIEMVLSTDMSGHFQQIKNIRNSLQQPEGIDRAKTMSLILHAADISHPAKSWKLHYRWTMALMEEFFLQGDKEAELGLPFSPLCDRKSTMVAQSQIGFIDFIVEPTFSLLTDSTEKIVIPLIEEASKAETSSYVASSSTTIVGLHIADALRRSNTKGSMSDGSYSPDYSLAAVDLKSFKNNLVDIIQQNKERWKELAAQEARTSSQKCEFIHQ

For the molecule `COc1c(F)cc(C2CC(C(C)(C)C)=NN2c2ccc(C(=O)N3CCN(C)CC3)cc2)cc1F` (centres undefined), the inhibition in data set [1] was 50%. Besides, the IC50 was over 1 µM in data set [2]; over 10 µM in [6]; over 10 µM in [9]; over 10 µM in data set [10]; over 10 µM in [14]; 0.001 µM in data set [15]. For the same molecule, the IC50 in [21] and in data set [23] was over 10 µM each time. Besides, the fraction unbound in data set [3] was 0.02. Further, the Activity entry in data set [4], in data set [8], in [12], in [18] and in [20] was “Non-Toxic” throughout. Also, the half-maximal effective concentration (EC50) in [5] was found to be 6.7 µM. The Ratio IC50 in data set [7] and in data set [13] was over 10000 in each case. Also, in data set [11], the half-life is 2.33 h. For the same molecule, the Tmax in data set [16] stood at 2 h. Further, the peak concentration (Cmax) in [17] was 4000 ng/mL. In data set [19], this molecule had a k el at 8 h of 8.33e-05 s⁻¹. Further, the AUC(0-t) in data set [22] amounted to 14100 ng·h/mL. Moreover, the inhibition entry in [24] is “Active”.
